High-throughput results from PubChem.
hERG protect = hERG (human) protection from proarrhythmic block | Q12809 | CHO-hERG, FluxOR thallium flux, dofetilide IC70 present | activation (rescue from dofetilide block), less the hit threshold, % at 10 µM | 310,000 tested, 0.51% active;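 active = activation above the mean of controls blocked by dofetilide plus 5 SD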;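 also: thallium influx through hERG after potassium depolarization seen as dye fluorescence rise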
KCNK3 inh = human KCNK3 channel inhibition, primary screen | CHO-KCNK3 thallium flux, FluxOR fluorescence; hits give low values | B-score at 10 µM | 340,000 tested, 0.84% active;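 active = B-score under library mean minus 4 SD, starting fluorescence ratio at most library mean plus 5 SD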;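 also: more negative B-score means stronger inhibition of thallium flux through KCNK3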
Kir21 inh = Kir2.1 (mouse) channel inhibition; HEK293-Kir2.1, FluxOR thallium flux fluorescence; hits give low values; 310,000 tested, 0.85% active; B-score at 10 µM;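 active = fluorescence ratio B-score at or below minus 3 SD of library scores, with starting-brightness B-score within 2 SD, cut at about -4.2 in these data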;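 also: channel flux triggered by added potassium and thallium sulfate stimulus; B-score of peak minus minimum fluorescence over baseline after thallium stimulus; more negative B-score means stronger Kir2.1 block with less thallium influx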
KCNK9 inh = inhibitors of human KCNK9 two-pore domain potassium channel | HEK293 KCNK9, FluxOR thallium flux fluorescence; hits give low values | B-score at 10 µM | 310,000 tested, 1.2% active;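 active = ratio B-score over 3 SD below the library mean, with starting fluorescence within 5 SD of its mean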;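 also: negative B-score means less thallium flux so channel inhibition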
Target sequence (Q9NPC2 whole entry, looked up, the tested form may be a part): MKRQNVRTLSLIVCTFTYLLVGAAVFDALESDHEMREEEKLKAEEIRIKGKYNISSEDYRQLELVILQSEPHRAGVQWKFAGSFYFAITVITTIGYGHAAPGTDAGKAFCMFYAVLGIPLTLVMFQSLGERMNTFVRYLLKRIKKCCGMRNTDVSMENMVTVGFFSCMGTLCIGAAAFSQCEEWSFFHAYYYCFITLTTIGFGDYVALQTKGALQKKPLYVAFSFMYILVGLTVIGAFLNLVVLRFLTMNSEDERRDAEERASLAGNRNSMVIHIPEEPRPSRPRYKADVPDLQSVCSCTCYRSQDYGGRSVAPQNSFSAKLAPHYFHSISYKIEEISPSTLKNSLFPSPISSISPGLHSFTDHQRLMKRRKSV
KCNQ1 act = human KCNQ1 channel potentiation or activation; P51787; CHO-K1 KCNQ1, thallium flux FluxOR fluorescence; hits give high values; B-score at 10 µM; 310,000 tested, 0.35% active; AID 2648;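 active = fluorescence ratio B-score, a plate-corrected score, at least three library SD, with initial intensity B-score within 5 SD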
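System: Stable KCNQ1 CHO-K1 line | Incubation: 90 min dye loading and 20 min compound exposure, both at room temperature | Measure: Ratio B score | Medium: Assay buffer for compound exposure, DMSO matched across wells | Compound dosing: Single-concentration screen | Probe or stimulus: K+/Tl+ depolarizing stimulus | Measured by: Kinetic FluxOR fluorescence, 10 s baseline plus 110 s post-stimulus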
KCNQ1 inh = blocks the human KCNQ1 potassium channel; P51787; CHO-K1 KCNQ1, FluxOR thallium flux fluorescence; hits give high values; B-score at 10 µM; 310,000 tested, 1.3% active; AID 2642;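 active = compounds whose thallium flux B-score, printed positive for inhibition, exceeds three library SD while starting fluorescence stays within three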;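 also: channel opened by potassium depolarization with thallium stimulus after 20 min compound exposure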
KCNK9 block conf = human KCNK9 inhibitor confirmation. shares compounds with KCNK9 inh. HEK293 KCNK9 cells, FluxOR thallium flux fluorescence. inhibition, % at 10 µM. 4,900 tested, 43% active. AID 492992;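 active = thallium signal inhibited by more than 5 SD of the compound-free buffer control wells, on both duplicate plates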
Kir21 sel = tests whether KCNK9 modulators also affect mouse Kir2.1. shares compounds with KCNK9 inh. Kir2.1 cells, FluxOR thallium flux fluorescence. inhibition, % at 10 µM. 4,900 tested, 4% active. AID 492993;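 active = thallium signal drop more than 5 SD beyond the mean of the no-compound control wells, seen in both duplicate plates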;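 also: signal is fluorescence rise after thallium addition divided by baseline fluorescence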
KCNK9 uninduced = second counter-screen for KCNK9 modulators: effect in non-induced cells | 4,900 tested, 40% active | non-induced KCNK9-HEK293, FluxOR thallium flux | AID 492997 | shares compounds with KCNK9 inh | inhibition, % at 10 µM;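 active = thallium signal drop beyond 5 SD of the untreated control mean, on both duplicate plates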
A number is an active result; – = inactive; · = no result given. Hits are enriched below; roughly 3.7% of the tested compounds scored in any of these assays.

SMILES	hERG protect	KCNK3 inh	Kir21 inh	KCNK9 inh	KCNQ1 act	KCNQ1 inh	KCNK9 block conf	Kir21 sel	KCNK9 uninduced
C=CCNCC(=O)Nc1ccccc1SCC(=O)Nc1ccsc1C(=O)OC	–	–	–	–	–	–	·	·	·
COCCCNC(=O)CSc1nc2cc(C(=O)NCCOC)ccc2c(=O)n1Cc1ccc2c(c1)OCO2	–	–	–	–	–	–	·	·	·
COc1ccc(-c2ccc(/C=N/N3C(=O)C4C5C=CC(C6CC56)C4C3=O)o2)c([N+](=O)[O-])c1 (stereo unspecified)	–	–	–	–	–	–	·	·	·
COc1ccc(C(=O)NC(=S)Nc2ccc(CN3CCOCC3)cc2)cc1OC	–	–	–	–	–	–	·	·	·
COc1ccc(CNc2nc3ccccc3n2CCN2CCCCC2)cc1	–	–	–	–	–	–	·	·	·
Cc1ccc(S(=O)(=O)NCC(C)n2nc(C)cc2C)cc1 (stereo unspecified)	–	–	–	–	–	–	·	·	·
COc1ccc2[nH]c(C)c(CCN(Cc3cccs3)C(=S)Nc3ccc(F)cc3)c2c1	–	-17	–	-12	–	6	42%	–	27%
Cc1ccc(C)c(NS(=O)(=O)c2c(C)ccc3nsnc23)c1	–	–	–	–	–	–	·	·	·
Cc1[nH][nH]c(=O)c1C(c1ccc(-c2ccc(Cl)c(Cl)c2)o1)c1c(C)[nH][nH]c1=O	–	–	–	–	10	–	–	–	–
COc1cc(OC)c(CN2CCN(c3ccc(F)cc3)CC2)cc1Br	–	–	–	–	–	–	–	–	–
Cc1ccccc1-c1nc2cc(NC(=O)C3CC3)ccc2o1	–	–	–	-8.7	–	–	–	–	–
COC(=O)[C@]1(C)N[C@H](CN(C)S(=O)(=O)c2ccc(C(F)(F)F)cc2)[C@@H]2C(=O)N(C)C(=O)[C@@H]21	·	–	·	·	·	·	·	·	·
Fc1ccc(N2N=C(c3cccs3)CC2c2ccccc2)cc1 (stereo unspecified)	–	–	–	-11	–	–	50%	–	45%
CCOC(=O)C1CCCN(Cc2cc(Br)c(OC)cc2OC)C1 (stereo unspecified)	–	–	–	–	–	–	–	–	–
CCOc1ccccc1N/C=C/C(=O)C(C)(C)C	–	–	–	–	–	–	–	–	–
CN(C(=O)COC(=O)c1cc(=O)[nH]c2ccccc12)c1ccccc1	·	–	·	·	·	·	·	·	·
CCn1c(NCc2c[nH]c3ccccc23)nc2ccccc21	–	–	–	–	–	–	·	·	·
COCCSc1ccccc1C(=O)Nc1ccc(Br)cc1	–	–	–	-13	–	–	44%	–	25%
CC(C)OCCCNC(=O)C1CCN(S(=O)(=O)N2CCCC2)CC1	–	–	–	-8.1	–	–	–	–	–
Cc1ccc(C)c(-c2cc(C(=O)N/N=C/c3cccnc3)c3ccccc3n2)c1	–	-9.95	–	-12.9	–	–	53.5%	–	31.5%
COc1ccc(NC(=S)N(CCN2CCCCC2)Cc2ccco2)cc1	–	–	–	–	–	–	·	·	·
COc1cc([N+](=O)[O-])ccc1NC(=O)N1CCCCCC1	–	–	–	–	–	–	·	·	·
COn1c(=O)c(-c2ccc(C)cc2)[n+]([O-])c2ccccc21	–	–	–	–	–	–	·	·	·
NC(=O)COC(=O)CC12CC3CC(CC(Br)(C3)C1)C2	–	–	–	–	–	–	·	·	·
Oc1ccccc1Cn1c(-c2ccccc2O)nc2ccccc21	–	–	–	–	–	–	·	·	·
SMILES	hERG protect	KCNK3 inh	Kir21 inh	KCNK9 inh	KCNQ1 act	KCNQ1 inh	KCNK9 block conf	Kir21 sel	KCNK9 uninduced
CN(Cc1ccccc1OCCO)CC1CCCN(CCc2ccc(Cl)cc2)C1 (stereo unspecified)	–	–	–	–	–	–	·	·	·
CCC(CCNC(=O)c1ccccc1)(CCNC(=O)c1ccccc1)[N+](=O)[O-]	·	–	·	·	·	·	·	·	·
CCOC(=O)NC(=O)CSc1nc(-c2ccc(C)c(C)c2)cn1-c1ccccc1	–	–	–	-8.16	–	–	41.5%	–	36.0%
COc1ccc(OC)c(S(=O)(=O)N2CCC(C(=O)NC3CC3)CC2)c1	–	–	–	–	–	–	·	·	·
C=CCC(=O)N(CC)CC1CCCN(CCc2cccc(F)c2)C1 (stereo unspecified)	–	–	–	-9.05	–	–	–	–	–
COc1ccc(-n2nc([N+](=O)[O-])c(=NCCc3cccc(C)c3)n2O)cc1	–	–	–	–	–	–	·	·	·
CN1CCN(C(=O)c2cc3ccccc3cc2O)CC1	·	–	·	·	·	·	·	·	·
Clc1ccc(-c2nnc(Sc3nc4ccccc4o3)c3ccccc23)cc1	–	–	–	–	–	–	–	–	–
O=C(O)/C(=C\c1ccc(-c2ccccc2[N+](=O)[O-])o1)c1ccccc1	–	–	–	–	–	–	·	·	·
CCCCn1cnc2c(c(-c3ccccc3)c(-c3ccccc3)n2Cc2ccco2)c1=N	–	–	–	-13	–	10	44%	–	–
O=C(c1ccc2c(c1)OCO2)C1CCCN(Cc2ccc3cccc(F)c3n2)C1 (stereo unspecified)	–	–	–	–	–	–	–	–	–
COc1cc(OC)c2c(-c3ccccc3)cc(=O)oc2c1C(CCN1CCN(c2ccccc2)CC1)c1ccc(N(C)C)cc1 (stereo unspecified)	–	–	–	–	–	–	·	·	·
CCOc1ccc(N=C2NC(=O)CS2)cc1	–	–	–	–	–	–	·	·	·
N#Cc1cccc(N=c2ssnc2Cl)c1	5.2	–	–	–	–	–	–	–	–
O=C(Nc1cccc2ccccc12)c1cn(-c2ccccc2)nc1-c1cccs1	–	-9.5	–	-10	–	–	50%	–	24%
CCc1ccc(NC(=O)c2cnc(SC)nc2C)cc1	–	–	–	–	–	–	·	·	·
CCOC(=O)C1(C)NC(c2cccc(C)c2)C2C(=O)N(c3ccccc3)C(=O)C21 (stereo unspecified)	–	–	–	–	–	–	–	–	–
CCOc1ccccc1NC(=O)CSc1nc2ccccc2nc1N1CCCC1	–	–	–	-8.6	–	6	–	–	–
